# Test system: Plasmodium falciparum
# Test: Antimalarial activity against asexual blood stage of Plasmodium falciparum 3D7 after 48 hrs by candle jar method
# Assay type: functional, organism-based
# Settings: 3D7, 48 h
# Procedure, shortened: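 Asexual blood-stage parasites grown in B+ human erythrocytes, RPMI-1640 with 10% heat-inactivated pooled compatible serum; exposed to graded compound concentrations in triplicate, 48 h, 37 °C. Percent parasitemia inhibition versus controls from Giemsa-stained thin smears; IC50 from concentration-response curve.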
row,IC50 [µg/mL],SMILES
1,5.15,O=C(/C=C/c1ccc(Cl)cc1)c1ccc(N2CCCCC2)cc1
2,6.01,O=C(/C=C/c1ccc(Cl)cc1)c1ccc(N2CCCC2)cc1
3,7.76,O=C(/C=C/c1ccc(Cl)cc1)c1ccc(-n2cccn2)cc1
4,8.26,O=C(/C=C/c1ccc(Cl)cc1)c1ccc(-n2ccnc2)cc1
5,1.52,O=C(/C=C/c1ccc(Cl)cc1)c1ccc(-n2cncn2)cc1
6,6.8,COc1ccc(/C=C/C(=O)c2ccc(-n3nnc4ccccc43)cc2)cc1
7,7.16,COc1cc(/C=C/C(=O)c2ccc(N3CCCCC3)cc2)cc(OC)c1OC
8,4.6,COc1cc(/C=C/C(=O)c2ccc(N3CCOCC3)cc2)cc(OC)c1OC
9,8.03,COc1cc(/C=C/C(=O)c2ccc(-n3cncn3)cc2)cc(OC)c1OC
10,2.93,O=C(/C=C/c1ccc(Cl)cc1)c1ccc(-n2cccc2)cc1
11,12.3,COc1ccc(/C=C/C(=O)c2ccc(-n3cccn3)cc2)cc1
12,9.1,O=C(/C=C/c1ccc(Cl)cc1)c1ccc(N2CCOCC2)cc1
13,6,COc1cc(/C=C/C(=O)c2ccc(-n3cccn3)cc2)cc(OC)c1OC
14,2.5,O=C(/C=C/c1ccc(Cl)cc1)c1ccc(-n2nnc3ccccc32)cc1

# — ChEMBL document CHEMBL1141666, “Synthesis of novel substituted 1,3-diaryl propenone derivatives and their antimalarial activity in vitro” (Eur J Med Chem, 2008)
